Screens as filed in PubChem.
Only some compounds are listed: those with a hit (about 1.7% of all), similar ones and a draw of the others.
JMJD2C inh = inhibitors of GASC-1 histone demethylase, primary screen, biochemical, fluorescence, DELFIA europium; AID 2099, 2009; inhibition, % at 2.35 µM; GST-JMJD2C(1-420) H3K9me3 demethylation; Lysine-specific demethylase 4C (Homo sapiens), Q9H3R0; 0.069% of 330,000 active;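 active = more than half of a compound's replicate wells show inhibition beyond 50%, single wells judged on their own value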;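 also: signal counts dimethyl H3K9 product captured on neutravidin plate; 0% = median of DMSO wells and 100% = 0.3 times that DMSO median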
Target sequence (Q9H3R0 1-420 limits assumed): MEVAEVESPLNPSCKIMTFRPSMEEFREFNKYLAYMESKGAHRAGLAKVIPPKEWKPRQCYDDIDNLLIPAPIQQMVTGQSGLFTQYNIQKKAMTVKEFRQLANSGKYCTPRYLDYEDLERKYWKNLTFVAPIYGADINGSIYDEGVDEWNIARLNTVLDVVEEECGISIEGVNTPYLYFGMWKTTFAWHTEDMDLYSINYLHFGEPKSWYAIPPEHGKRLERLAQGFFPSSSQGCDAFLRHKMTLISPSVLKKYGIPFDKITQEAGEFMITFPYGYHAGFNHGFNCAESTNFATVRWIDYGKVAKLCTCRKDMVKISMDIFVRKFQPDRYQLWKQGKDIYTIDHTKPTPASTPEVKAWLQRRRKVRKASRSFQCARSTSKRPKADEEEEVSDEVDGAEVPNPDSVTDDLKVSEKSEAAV
HTR2A ag = mouse Htr2a agonists via beta-arrestin recruitment, primary screen, cell-based, luminescence; 5-hydroxytryptamine receptor 2A (Mus musculus), P35363; CHO-K1 mHTR2A beta-arrestin complementation; percent of 30 µM serotonin response; activation, % at 7.6 µM; 0.66% of 360,000 active; AID 624169, 2012;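 active = activation above a run cutoff, the mean activation of all tested compounds plus 3 SD, cut at about 14% in these data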;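 also: 0% = plate median of compound wells and 100% = 30 µM serotonin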
PP5 inh = PP5 phosphatase inhibitors, primary screen, biochemical, fluorescence; inhibition, % at 6.7 µM; 0.18% of 320,000 active; Serine/threonine-protein phosphatase 5 (Homo sapiens), P53041; purified PP5c, OMFP substrate fluorescence;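 active = inhibition above the campaign's mean inhibition across all tested compounds plus 3 SD, cut at about 9.5% in these data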;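 also: 0% = DMSO only and 100% = 100 µM cantharidin control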
T cell HTS = modulators of CD8 T cell-vesicle binding, primary screen, mouse 2C CD8+ T cells, flow cytometry; 2C CD8+ T cell-vesicle binding; active compounds read low; response (vesicle binding), % at 7 µM; 0.068% of 330,000 active; AID 2052, 2009;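 active = response, share of CD8 T cells binding vesicles, and their 90th percentile fluorescence all below set limits, cut at about 80% in these data, passing the limit was not always enough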;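 also: values below 100% mean blocked vesicle binding to the CD8+ T cells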
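System: murine 2C transgenic CD8+ T lymphocytes; also added: QL9-loaded Drosophila micro-vesicles; times: binding 1.5 h at 37 °C; measured by: flow cytometry, PE anti-B7-1 (FL2) versus Alexa647 anti-CD8 (FL8), PFA-fixed; control set: Peptide-free naked vesicles (low) and QL9 vesicles with 0.7% DMSO vehicle (high)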
PP1 counter = PP1-alpha phosphatase inhibitors, primary screen, counter-screen for PP5 inhibitor project, biochemical, fluorescence, OMFP substrate, single point. purified PP1alpha. inhibition, % at 6.7 µM. 0.9% of 320,000 active. AID 2235, 2010;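 active = inhibition above the mean inhibition of all tested compounds plus 3 SD, computed separately for each screening campaign, cut at about 15% in these data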
* marks the source's active call; other numbers are inactive results; i = inactive; ? = inconclusive; . = no result given.

SMILES	JMJD2C inh	HTR2A ag	PP5 inh	T cell HTS	PP1 counter
CCCC(C)c1nnc(NC(=O)COc2ccc3c(c2)OCO3)s1 (configuration not stated)	-13.7	-2.2	-6.5	375.9	16.5*
C[C@H](CO)N1C[C@H](C)[C@@H](CN(C)S(=O)(=O)c2cn(C)cn2)OCc2cn(nn2)CCCC1=O	.	5.5	.	.	.
Cc1c(CCOC(=O)CC23CC4CC(CC(C)(C4)C2)C3)sc[n+]1CC(=O)c1ccccc1	-1.2	-5.1	2.7	i	12.8
Clc1cccc(Cl)c1Cn1c(-c2cccnc2Cl)nc2ccccc21	52.1*	-4.2	3.6	213.4	-3.1
CCN(CC)S(=O)(=O)c1ccc2c3c(cccc13)C(=O)N2	0.6	-3.1	-0.2	0.0*	1.0
O=C(NCCN1CCN(c2ccccc2)CC1)C1CCCN(S(=O)(=O)c2cnc[nH]2)C1 (configuration not stated)	6.2	30.2*	3.2	355.7	-1.0
Cc1ccc(N2C(=O)C(Cl)=C(N3CCCCCC3)C2=O)c(C)c1	-9.9	-2.5	1.5	0.0*	1.2
C#CCN(C[C@H]1[C@H](OC(=O)NCc2ccccc2)[C@H](OC(=O)NCc2ccccc2)C[C@H]2C(=O)N(c3ccccc3)C(=O)[C@@H]12)S(=O)(=O)c1ccc(C)cc1	.	-0.8	.	.	.
CCn1c(SCC(=O)Nc2nc3ccc(C)cc3s2)nc2c(c1=O)SC(C)C2 (configuration not stated)	-6.2	5.1	-3.3	369.9	16.4*
Nc1nonc1-n1nnc(C(=O)N/N=C/c2cc(Br)ccc2O)c1CNc1ccccc1	12.9	-2.6	2.5	326.1	17.0*
CC(C)NC(=O)N(C)C[C@H]1Oc2ccc(NS(=O)(=O)c3ccccc3)cc2C(=O)N([C@H](C)CO)C[C@H]1C	54.0*	-2.9	.	61.8*	.
Cc1ccccc1-c1nnc(NC(=O)CSc2nc3ccccc3s2)s1	8.1	1.2	2.8	391.0	17.3*
COc1ccc(CNC(=O)CSc2nnnn2Cc2ccccc2)cc1	51.7*	0.7	0.4	513.1	0.4
CCn1nc(C(=O)NCCc2ccc3c(c2)OCCO3)c2ccccc2c1=O	-1.5	1.7	.	46.8*	.
CC(=O)N1CCC(=NNC(=O)c2cccs2)CC1	-4.7	-1.9	3.1	0.0*	0.6
CC(=O)N(CN1C(=O)c2ccccc2C1=O)c1ccc2c(c1)oc1ccccc12	4.7	1.9	-0.3	184.8	-4.7
CC(=O)Nc1ccc2c(c1)OCCO2	3.2	4.7	1.6	132.6	-0.6
Cc1cc(C)n(C(=O)Cc2cn3ccsc3n2)n1	-2.1	-0.7	-0.2	72.2*	-1.8
O=C(NN=C1CCCC1)c1cccs1	-3.6	3.3	2.0	266.0	-1.0
O=c1[nH]cnc2c1c(-c1ccccc1)cn2-c1ccccc1	62.2*	0.6	2.4	323.8	-1.1
C[C@H](O)Cc1cn(-c2cc3cc(C#Cc4ccsc4)ccc3oc2=O)nn1	-2.8	-1.4	-1.3	0.0	5.0
Cc1cc2nc(C)n(CCCNC(=O)Nc3ccc(C#N)cc3)c2cc1C	1.5	44.5*	0.7	148.8	-0.5
O=C(/C=C/c1ccc(NC(=O)c2ccccc2-c2ccccc2C(=O)O)cc1)c1ccccc1	-1.3	-2.3	0.5	626.5	17.2*
Cc1ncsc1CCOC(=O)c1cccnc1	?	-2.0	-0.6	421.9	-3.3
COC/C=C/C1=CC2=CC(=O)C(C)(OC(=O)c3cnc4ccccc4n3)C(=O)C2=CN1c1ccc(CO)cc1 (configuration not stated)	-18.1	.	-1.5	555.0	19.7*
SMILES	JMJD2C inh	HTR2A ag	PP5 inh	T cell HTS	PP1 counter
Cc1cccc(N2CCN(S(=O)(=O)c3ccc4c(c3)CCN4C(=O)CCC(=O)O)CC2)c1C	.	17.7*	0.9	554.1	0.3
COc1ccccc1C(=O)n1nc(-c2ccco2)nc1SC	-1.4	-4.2	-2.0	28.5*	13.1
COc1ccc(NC(=O)N(C)C[C@H]2Oc3c(NS(=O)(=O)c4cn(C)cn4)cccc3C(=O)N([C@H](C)CO)C[C@@H]2C)cc1	57.9*	-4.7	.	98.4	.
C[C@H](CO)N1C[C@H](C)[C@@H](CN(C)S(=O)(=O)c2ccc(F)cc2)Oc2ccc(NC(=O)C3CC3)cc2C1=O	62.0*	-3.1	.	262.2	.
Cn1c(C(=O)N2CCN(c3nc4ccccc4s3)CC2)cc2sccc21	2.8	-0.7	1.8	313.0	0.7
COc1cccc(CN2CCC2(C)C(=O)Nc2ccc(Cl)c(Cl)c2)c1F (configuration not stated)	.	1.8	.	.	.
CN(C)c1ccc(C=Nc2ccc(N(C)C)cc2)cc1	2.2	-0.4	2.0	602.6	-0.4
Cc1nnc(NC(=O)c2ccc(S(=O)(=O)N3CCCCCC3)cc2)o1	5.0	3.9	1.0	186.0	16.8*
COc1cc(/C=N/NC(=O)COc2c(C)cc([N+](=O)[O-])cc2C)ccc1OC(=O)c1ccccc1	-8.6	-1.3	4.5	551.4	11.6
COc1ccc(/C=N/Nc2nc(Nc3ccccc3)nc(N3CCCC3)n2)cc1[N+](=O)[O-]	34.4	-7.5	1.5	104.7	7.7
Cc1sc2nc(COC(=O)c3cccc(OC(F)F)c3)[nH]c(=O)c2c1C	-6.7	-3.3	1.2	192.1	3.2
CSCCC(NC(=O)COc1ccccc1)C(=O)N1CC(C)OC(C)C1 (configuration not stated)	6.0	0.6	2.9	164.5	-3.1
Cc1cccc(N(C(=O)c2snc(C(N)=O)c2N)C(C(=O)NCC2CCCO2)c2ccc(N(C)C)cc2)c1C (configuration not stated)	4.1	-0.1	1.2	0.0*	-4.3
COc1ccc(/C=N/c2sc3c(c2C#N)CCN(Cc2ccccc2)C3)c(O)c1	-1.8	.	0.2	256.3	0.7
CCN1CCN(c2ccc(S(=O)(=O)N3CCCCC3)cc2NC(=O)c2cccc(C)c2[N+](=O)[O-])CC1	-2.8	2.6	2.2	48.9*	-0.4
Cc1ccc(NC(=O)CCN2C(=O)c3cccc4cccc(c34)C2=O)cc1	-2.4	1.4	2.8	390.3	-3.1
COc1cc(/C=C2\S/C(=N/S(=O)(=O)Cc3ccccc3)NC2=O)c([N+](=O)[O-])cc1OC	-7.7	-4.7	0.0	161.6	-2.1
CCOc1ccc(OCC)c(NC(=O)C2C3C=CC(O3)C2C(=O)O)c1 (configuration not stated)	.	-0.6	.	.	.
CSCc1nnc(NC(=O)c2ccc(S(=O)(=O)N(C)C)cc2)o1	6.1	-2.7	1.4	567.1	5.8
CCN(CC)C1CCN(C(=O)c2ccc3nc(Cc4ccc(OC)cc4)oc3c2)C1 (configuration not stated)	-12.2	-3.2	.	.	.
O=C(Nc1cc(S(=O)(=O)N2CCCCC2)ccc1O)c1ccccc1NS(=O)(=O)c1ccc(F)c(F)c1	3.0	-1.9	-5.6	128.5	16.1*
Cc1cc(C)cc(N(C(=O)CCC(=O)Nc2cc(C)on2)C(C(=O)NC2CCCC2)c2ccco2)c1 (configuration not stated)	7.3	0.5	1.8	346.8	-2.6
CC(/C=C/c1ccc(C)o1)=C\C(=O)O	-6.4	1.0	1.3	66.1*	-6.1
O=C(CCCN1C(=O)c2cccc3cccc(c23)C1=O)OCC(=O)N1CCCCC1	.	-2.6	.	.	.
